Sampled rows, rich in hits. Any-hit rate of the full collection: about 3.5%.
MrgX1 agonist = human MrgX1 receptor agonism, primary screen. Q96LB2. MrgX1-HEK293 cells, Fluo-4 calcium fluorescence, agonist mode; active compounds read high. B-score at 10 µM. 310,000 compounds, 0.44% hits. AID 588627;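 active = calcium response B-score plate-corrected fluorescence ratio at least 3 library SD, with starting fluorescence B-score inside 5 SD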
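System – MrgX1-expressing HEK293 cells · Incubation – cells plated overnight, dye loaded 0.5 h 37 °C, 0.5 h room temperature · Technique – kinetic Fluo-4 NW fluorescence of intracellular calcium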
RGS4 inh = human RGS4 inhibition | P49798 | HEK293 M3R/RGS4 inducible, Fluo-4 calcium flux; active compounds read high; triggered by carbachol at its EC20 | B-score at 10 µM | 310,000 compounds, 0.45% hits | AID 463165;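 active = B-score, a plate-corrected calcium signal, over three deviations above library mean, with baseline fluorescence within five deviations of library mean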;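 also: RGS4 expression induced by doxycycline in cells with stable M3 receptor; B-score is computed from the integrated fluorescence ratio over baseline after carbachol; higher B-score means a larger calcium signal and so more RGS4 inhibition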
Target sequence (P49798 whole entry, looked up): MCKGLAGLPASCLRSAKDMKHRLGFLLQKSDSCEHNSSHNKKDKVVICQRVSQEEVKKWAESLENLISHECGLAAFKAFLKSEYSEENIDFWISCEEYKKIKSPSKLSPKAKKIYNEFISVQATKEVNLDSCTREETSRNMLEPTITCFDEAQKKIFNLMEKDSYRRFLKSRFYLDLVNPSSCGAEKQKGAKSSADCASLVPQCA
MrgX1 PAM = allosterically activates human MrgX1 receptor signaling; Q96LB2; MrgX1-HEK293, Fluo-4 calcium flux, FDSS; active compounds read high; B-score at 10 µM; 310,000 compounds, 0.63% hits;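 active = plate-corrected calcium response at least 3 library SD above typical, normal starting fluorescence, not activating the receptor alone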;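 also: compound read alongside a low EC10 to EC30 dose of BAM8-22 agonist; peak minus trough fluorescence over baseline measured at the second addition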
RGS4 pot = potentiators or activators of RGS4 | HEK293 M3R/inducible RGS4, carbachol calcium flux Fluo4; active compounds read low | 310,000 compounds, 0.92% hits | B-score at 10 µM;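 active = B-score of the integrated calcium signal more than 4 SD below the library mean, with starting fluorescence not abnormally high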;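 also: negative B-score means reduced calcium response which marks RGS4 activation or potentiation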
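Also added: carbachol at ECmax as muscarinic agonist stimulus; Assay system: HEK293 cells with stable M3R and inducible RGS4; Timing: overnight RGS4 induction, 30 min dye load 37 °C, 20 min compound RT; Measured by: Fluo4-AM (2 µM) calcium-flux fluorescence, kinetic read.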
MrgX1 antag = human MrgX1 receptor antagonism, primary screen; Q96LB2; 310,000 compounds, 1.3% hits; AID 588676; MRGX1-HEK293 calcium flux, Fluo-4, BAM8-22 antagonism; active compounds read low; B-score at 10 µM;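 active = calcium-response B-score plate-corrected more than 3 library SD below zero, starting fluorescence within 5 deviations, no agonist response on first addition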;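 also: peak minus trough fluorescence over baseline after final BAM8-22 challenge near maximal dose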
Numbers without * were called inactive; i = inactive; x = no result shown.

SMILES | MrgX1 agonist | RGS4 inh | MrgX1 PAM | RGS4 pot | MrgX1 antag
CC(Oc1ccccc1Cl)C(=O)Nc1ccc(S(=O)(=O)N2CCCC2)cc1 (stereo not given) | i | i | i | -7.2* | i
O=C(O)C(CCCCNS(=O)(=O)c1ccc(F)cc1)NS(=O)(=O)c1ccc(F)cc1 (stereo not given) | i | i | i | i | i
Cc1nc2scc(-c3ccccc3)c2c(=O)n1N=C1C=CC(=O)C=C1 | x | i | x | -7.7* | x
Cc1cccc(NC(=O)Nc2c(C)n(C)n(-c3ccccc3)c2=O)c1C | i | i | i | i | i
CC(C)CCC(CC(C)O)c1n[nH]c(=S)n1-c1ccccc1 (stereo not given) | i | i | i | i | -4.9*
Cc1ccc(NC(=O)CN2C(=O)NC3(CCCc4ccccc43)C2=O)c([N+](=O)[O-])c1 (stereo not given) | i | i | i | i | i
CCOc1ccc(NC(=O)CSc2nnc(C)n2CC)cc1 | i | i | i | i | i
COCCCNC(=O)Cn1cnc2sc(C)c(S(=O)(=O)N3CC(C)CC(C)C3)c2c1=O (stereo not given) | i | i | i | i | i
O=C(COc1ccccc1)Nc1sc2c(c1C(=O)NCc1cccnc1)CCCC2 | i | i | i | i | i
CCOC(=O)c1ccc(N=c2ssnc2Cl)cc1 | x | i | x | i | x
COc1ccc(O)c(/C=N/Nc2nc(Nc3ccccc3)nc(-n3nc(C)cc3C)n2)c1 | i | i | i | -8.5* | i
COc1cc(N/C=C(\C(C)=O)c2ccccc2)cc(OC)c1 | 30* | x | i | x | i
CCCc1cc(O)c2c(C)cc(=O)oc2c1 | 31* | i | i | i | i
COc1ccc(N(CC(=O)NCc2ccco2)C(=O)CCC(=O)Nc2ccccn2)cc1 | x | i | x | i | x
CC1C2CC(C/C2=N/NC(=O)c2cccs2)C1(C)C (stereo not given) | i | i | 8.7* | i | i
Nc1ccc(N)c(C(=O)O)c1 | i | i | i | i | -5.6*
Cc1ccc(S(=O)(=O)N2[C@@H](c3ccc(Cl)cc3)C(C(=O)O)=CC[C@H]2c2cccc(C)c2)cc1 | i | x | i | x | i
O=C(c1ccc([N+](=O)[O-])cc1)N(Cc1ccc(Cl)cc1Cl)N1C(=O)CCCC1=O | i | i | i | i | i
O=C(CN1C(=O)/C(=C/c2ccccc2)Sc2ccccc21)NCCCN1CCOCC1 | i | i | i | i | i
CCOc1ccccc1NC(=O)c1ccc2nc[nH]c2c1 | i | i | i | i | i
CCOC(=O)c1nn(-c2ccc3c(c2)CCN3C(C)=O)cc1O | i | i | i | i | i
CCC(C)C(NC(=O)OC(C)(C)C)C(=O)NC(Cc1ccccc1)C(=O)OC (stereo not given) | i | i | 7.3* | i | i
COc1ccc(CCNC(=O)c2ccc3nc(-c4ccco4)c(-c4ccco4)nc3c2)cc1OC | i | x | i | x | -4.6*
CCOc1ccc(N(C)S(=O)(=O)c2cc(-c3cc(C)no3)ccc2C(C)C)cc1 | i | i | i | i | -4.8*
CC(C)(C)C1CCc2c(C(=O)NNC(=O)/C=C/C(=O)O)csc2C1 (stereo not given) | i | i | i | i | -6.4*
SMILES | MrgX1 agonist | RGS4 inh | MrgX1 PAM | RGS4 pot | MrgX1 antag
Cc1c(C(=O)OC(C)C(C)C[N+](C)(C)C)oc2ccccc12 (stereo not given) | i | i | i | -8.4* | i
CCOc1ccc(C=O)cc1CN1CCCCC1 | i | i | i | i | -5.8*
N#CC1=C(N)Oc2n[nH]c(-c3ccccc3)c2C12C(=O)Nc1ccccc12 (stereo not given) | i | i | i | i | i
Cc1cc(-c2ccco2)n2c(nc3ccccc32)c1C#N | i | i | i | i | i
CC[N+](CC)(CC)C/C(N)=N/O | i | i | i | i | -6.1*
O=C(NCc1ccccn1)C(C(=O)c1cccc([N+](=O)[O-])c1)n1cc(Cl)ccc1=O (stereo not given) | i | i | i | i | i
